Experimental data as given in ChEMBL document CHEMBL4177743, “α-Methylation enhances the potency of isoprenoid triazole bisphosphonates as geranylgeranyl diphosphate synthase inhibitors” (Bioorg Med Chem, 2018).
Activity calls are given as the source filed them. The calls are words filed in the database; no cut-off is given here.

Columns and labels:
[1] = species: Homo sapiens; test: Selectivity ratio of IC50 for recombinant FDPS (unknown origin) to IC50 for recombinant GGDPS (unknown origin)
Outline: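 Ratio of FDPS IC50 to GGDPS IC50. Both enzymes were recombinant: FDPS from an academic source, GGDPS commercial. Each IC50 came from duplicate wells at multiple concentrations in three independent experiments. Positive controls were zoledronic acid for FDPS and digeranyl bisphosphate for GGDPS.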

[2] = biological target: T1, Farnesyl pyrophosphate synthase (Homo sapiens, UniProt P14324); test: Inhibition of recombinant FDPS (unknown origin) using GPP as substrate pretreated for 10 mins followed by substrate addition measured after 30 mins in presence of [14C]-IPP by liquid scintillation counting method
T1 sequence (P14324 whole entry): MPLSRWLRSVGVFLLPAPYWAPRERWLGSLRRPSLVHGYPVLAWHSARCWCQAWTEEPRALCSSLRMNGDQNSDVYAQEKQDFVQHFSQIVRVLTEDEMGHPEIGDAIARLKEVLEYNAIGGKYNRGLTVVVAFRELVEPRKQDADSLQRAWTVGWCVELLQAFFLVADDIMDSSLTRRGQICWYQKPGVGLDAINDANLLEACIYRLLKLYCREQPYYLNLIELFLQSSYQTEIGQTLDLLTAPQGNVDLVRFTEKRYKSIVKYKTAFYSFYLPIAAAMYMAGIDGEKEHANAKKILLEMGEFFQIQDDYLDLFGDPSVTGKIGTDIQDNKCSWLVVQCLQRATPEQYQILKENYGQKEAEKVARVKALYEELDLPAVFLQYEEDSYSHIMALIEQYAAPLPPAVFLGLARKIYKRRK
Outline: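 Recombinant FDPS was a gift from an academic laboratory. Each compound was tested in duplicate at multiple concentrations across three independent experiments to obtain IC50, with zoledronic acid as positive control in every run.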

[3] = biological target: T2, Geranylgeranyl pyrophosphate synthase (Homo sapiens) (UniProt O95749); test: Inhibition of GGDPS in human […] cells assessed as decrease in Rab GTPase geranylgeranylation by measuring accumulation of intracellular lambda light chain after 48 hrs by ELISA; format: cell-based
T2 sequence (whole entry): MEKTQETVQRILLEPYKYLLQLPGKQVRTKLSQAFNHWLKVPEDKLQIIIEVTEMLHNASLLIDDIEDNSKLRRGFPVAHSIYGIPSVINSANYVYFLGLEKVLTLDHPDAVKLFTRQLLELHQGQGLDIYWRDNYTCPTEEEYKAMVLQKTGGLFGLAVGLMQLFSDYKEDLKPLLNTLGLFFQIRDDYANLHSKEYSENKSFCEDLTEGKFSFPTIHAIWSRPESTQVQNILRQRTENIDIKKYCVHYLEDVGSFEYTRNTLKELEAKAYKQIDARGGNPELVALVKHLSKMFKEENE
Outline: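 RPMI-8226 myeloma cells were exposed for 48 h to a range of test concentrations, with lovastatin (10 μM) as positive control. Whole-cell lysates were made in RIPA buffer with protease and phosphatase inhibitors. Intracellular lambda light chain was quantified by human lambda ELISA and normalized to BCA total protein. Data are % of control, mean + SD, n=3; unpaired two-tailed t-test, p < 0.05.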

[4] = biological target: T3, Geranylgeranyl pyrophosphate synthase (Homo sapiens, UniProt O95749); test: Inhibition of recombinant GGDPS (unknown origin) using FPP as substrate pretreated for 10 mins followed by substrate addition measured after 30 mins in presence of [14C]-IPP by liquid scintillation counting method
T3 sequence (O95749 whole entry): T2 sequence (whole entry)
Outline: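 Commercial recombinant GGDPS was used, following a previously described protocol. Each compound was run in duplicate at several concentrations across three independent experiments, and IC50 was reported with digeranyl bisphosphate as the positive control in every run.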

[5] = biological target: T2, Geranylgeranyl pyrophosphate synthase (Homo sapiens); test: Inhibition of GGDPS in human […] cells assessed as increase in Rap1a level at 1 to 10 uM by Western blot analysis; format: cell-based
Outline: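 RPMI-8226 cells were treated for 48 h with varying compound concentrations or lovastatin (10 μM). RIPA lysates containing protease and phosphatase inhibitors were protein-equalized by BCA, then run on SDS-PAGE and transferred to PVDF. Blots were probed with an antibody detecting only unmodified (non-geranylgeranylated) Rap1a, with β-tubulin as loading control, and developed by HRP secondary and ECL.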

[6] = biological target: T2, Geranylgeranyl pyrophosphate synthase (Homo sapiens); details: 50 to 1000 nM
[7] = biological target: T2, Geranylgeranyl pyrophosphate synthase (Homo sapiens); details: 50 to 1000 nM; remark: listed apart in the source

Row | SMILES | Ratio IC50 [1] | IC50 [2] | MEC [3] | IC50 [4] | MEC [5] | inhibition [6] | inhibition [7]
1 | CC(C)=CCC/C(C)=C/CCn1cc(CC(C)(P(=O)(O)O)P(=O)(O)O)nn1 [listing 1 of 2 here] |  | 43.1 µM |  |  |  |  | 
2 | CC(C)=CCC/C(C)=C/CCn1cc(CC(C)(P(=O)(O)O)P(=O)(O)O)nn1 [listing 2 of 2 here] | 345 |  | 0.02 µM |  | 0.02 µM |  | 
3 | CC(C)=CCC/C(C)=C/CCn1cc(CC(C)(P(=O)(O)O)P(=O)(O)O)nn1 (mixture of isomers) [listing 1 of 2 here] | 241 |  | 0.03 µM |  | 0.03 µM |  | 
4 | CC(C)=CCC/C(C)=C/CCn1cc(CC(C)(P(=O)(O)O)P(=O)(O)O)nn1 (mixture of isomers) [listing 2 of 2 here] |  | 24.1 µM |  | 0.1 µM |  |  | 
5 | CC(C)=CCC/C(C)=C\CCn1cc(CC(C)(P(=O)(O)O)P(=O)(O)O)nn1 | 693 | 59.6 µM | 0.025 µM |  | 0.025 µM |  | 

Now from value to compound:

Row | Ratio IC50 [1] | IC50 [2] | MEC [3] | IC50 [4] | MEC [5] | inhibition [6] | inhibition [7] | SMILES
6 | 3.5 | 71.4 µM | 5 µM | 20.5 µM | 5 µM |  |  | CC(C)=CCC/C(C)=C/Cn1cc(CC(C)(P(=O)(O)O)P(=O)(O)O)nn1
7 |  |  |  |  |  | Active | Active | CC(C)=CCCC(C)=CCn1cc(CC(P(=O)(O)O)P(=O)(O)O)nn1 (mixture of isomers)
8 | > 108 | > 100 µM | 0.1 µM | 0.92 µM | 0.1 µM |  |  | CC(C)=CCC/C(C)=C\Cn1cc(CC(C)(P(=O)(O)O)P(=O)(O)O)nn1
9 | 16 | 94.3 µM | 2.5 µM | 5.85 µM | 2.5 µM |  |  | CCC(Cc1cn(CC=C(C)CCC=C(C)C)nn1)(P(=O)(O)O)P(=O)(O)O
10 | 49 | 62.2 µM | 0.1 µM | 1.27 µM | 0.1 µM |  |  | CC(C)=CCCC(C)=CCn1cc(CC(C)(P(=O)(O)O)P(=O)(O)O)nn1 (mixture of isomers)
